# From ChEMBL document CHEMBL4184255, “Formoxanthone C, isolated from Cratoxylum formosum ssp. pruniflorum, reverses anticancer drug resistance by inducing both apoptosis and autophagy in human A549 lung cancer cells” (Bioorg Med Chem Lett, 2018)
# Calls of active or inactive are those of the source. No cut-off for these calls is given here.
# Assays:
# A549 = experiment: Cytotoxicity in human A549 cells incubated for 72 hrs by MTT assay; type: functional, cell-based; conditions: A549, 72 h
# In short: (§1)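 Parental A549 and etoposide-resistant A549RT-eto cells exposed 72 h to two-fold serial dilutions, 25 to 1.56 µg/ml; viability by MTT; IC50 derived from dose-response; mean of triplicates with standard deviation.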
# [1] = Induction of cell death in multidrug resistant human A549RT-eto cells assessed as cell survival at 20 ug/ml incubated for 24 hrs in presence of pan-caspase inhibitor Z-VAD by light microscopy (reference value: 30%); type: functional; conditions: read-out: Survival
# In short: (§2)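 Etoposide-resistant A549RT-eto cells exposed for 24 h to XanX 20 µg/ml, pan-caspase inhibitor Z-VAD 20 µM, or both combined. Morphology inspected by light microscope. Viability read by MTT assay as percentage relative to control. Values are the mean of at least three experiments.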
# Homo sapiens [2] = species: Homo sapiens; experiment: Induction of autophagy in multidrug resistant human A549RT-eto cells assessed as increase in beclin-1 protein level at 20 ug/ml incubated for 24 hrs in presence of pan-caspase inhibitor Z-VAD by immunoblot; type: functional
# In short: (§3)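 A549RT-eto cells given 20 µg/ml alone, Z-VAD (20 µM) alone, or both for 24 h; MTT viability, mean of at least three experiments; lysates on 12% SDS-PAGE immunoblotted for cleaved PARP, beclin-1, LC3B and Atg5.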
# Homo sapiens [3] = species: Homo sapiens; experiment: Induction of autophagy in multidrug resistant human A549RT-eto cells assessed as increase in LC3-I to LC3-II conversion at 7.5 to 20 ug/ml incubated for 12 hrs by immunoblot
# Homo sapiens [4] = species: Homo sapiens; experiment: Induction of apoptosis in multidrug resistant human A549RT-eto cells assessed as reduction in pro-caspse-8 protein expression at 10 to 20 ug/ml incubated for 12 hrs by Western blot method; type: functional
# In short: (§4)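 A549RT-eto cells treated at 10 and 20 µg/ml, lysed at 12 h; lysates resolved on 12% SDS-PAGE; immunoblot for pro-caspase 8 and PARP cleavage.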
# Homo sapiens [5] = species: Homo sapiens; experiment: Induction of cell death in multidrug resistant human A549RT-eto cells at 20 ug/ml incubated for 24 hrs in presence of beclin-1 siRNA by light microscopy; type: functional
# In short: (§5)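 A549RT-eto cells transfected with control or beclin-1 siRNA (100 nM), then given 0 or 20 µg/ml for 24 h; viability by light microscopy and MTT as percent relative viability, mean of three experiments; lysates on 12% SDS-PAGE immunoblotted for PARP cleavage, beclin-1 and LC3.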
# [6] = Induction of cell death in multidrug resistant human A549RT-eto cells at 20 ug/ml incubated for 24 hrs in presence of HDAC4 siRNA by MTT assay; type: functional
# In short: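 A549RT-eto cells transfected with control or HDAC4 siRNA (100 nM), then exposed to XanX 20 µg/ml for 24 h. Morphology checked by light microscope. Viability by MTT assay as percentage relative viability, mean of three experiments.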
# [7] = Cytotoxicity in multidrug resistant human A549RT-eto cells incubated for 72 hrs by MTT assay; type: functional, cell-based; in short: as §1
# Homo sapiens [8] = species: Homo sapiens; experiment: Induction of cell death in multidrug resistant human A549RT-eto cells incubated for 72 hrs by MTT assay; type: functional; in short: as §1
# Homo sapiens [9] = species: Homo sapiens; experiment: Induction of apoptosis in multidrug resistant human A549RT-eto cells assessed as increase in PARP cleavage at 20 ug/ml incubated for 24 hrs in presence of beclin-1 siRNA by Western blot method; type: functional; in short: as §5
# Homo sapiens [10] = species: Homo sapiens; experiment: Induction of apoptosis in multidrug resistant human A549RT-eto cells assessed as increase in PARP cleavage at 10 to 20 ug/ml incubated for 12 hrs by Western blot method; type: functional; in short: as §4
# Homo sapiens [11] = species: Homo sapiens; experiment: Induction of autophagy in multidrug resistant human A549RT-eto cells assessed as increase in LC3-I to LC3-II conversion at 20 ug/ml incubated for 24 hrs in presence of pan-caspase inhibitor Z-VAD by immunoblot; type: functional; in short: as §3
# Homo sapiens [12] = species: Homo sapiens; experiment: Induction of autophagy in multidrug resistant human A549RT-eto cells assessed as increase in LC3-I to LC3-II conversion at 20 ug/ml incubated for 24 hrs in presence of HDAC4 siRNA by immunoblot; type: functional
# In short: (§6)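 A549RT-eto cells transfected with control or HDAC4 siRNA (100 nM), then 20 µg/ml for 24 h; MTT viability, mean of three experiments; lysates on 12% SDS-PAGE immunoblotted for HDAC4, beclin-1 and LC3-I cleavage.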
# Homo sapiens [13] = species: Homo sapiens; experiment: Cytotoxicity in multidrug resistant human A549RT-eto cells assessed as reduction in cell survival at; type: functional, cell-based
# Homo sapiens [14] = species: Homo sapiens; experiment: Induction of apoptosis in multidrug resistant human A549RT-eto cells assessed as increase in PARP cleavage at 20 ug/ml incubated for 24 hrs in presence of HDAC4 siRNA by Western blot method; type: functional
# Homo sapiens [15] = species: Homo sapiens; experiment: Induction of apoptosis in multidrug resistant human A549RT-eto cells assessed as reduction in pro-caspse-9 protein expression at 10 to 20 ug/ml incubated for 12 hrs by Western blot method; type: functional
# Homo sapiens [16] = species: Homo sapiens; experiment: Induction of autophagy in multidrug resistant human A549RT-eto cells assessed as increase in LC3-I to LC3-II conversion at 20 ug/ml incubated for 24 hrs in presence of beclin-1 siRNA by immunoblot; type: functional; in short: as §5
# Homo sapiens [17] = species: Homo sapiens; experiment: Cytotoxicity in multidrug resistant human A549RT-eto cells assessed as reduction in cell survival at 20 ug/ml incubated for 12 hrs by MTT assay; type: functional, cell-based
# In short: (§7)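 A549RT-eto cells held at fixed 20 µg/ml and sampled at several exposure times (0, 6, 12, 24 h); survival scored.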
# Homo sapiens [18] = species: Homo sapiens; experiment: Induction of autophagy in multidrug resistant human A549RT-eto cells assessed as increase in vacuoles formation at 7.5 to 20 ug/ml by light microscopy
# Homo sapiens [19] = species: Homo sapiens; experiment: Reduction in HDAC4 protein expression in multidrug resistant human A549RT-eto cells at 20 ug/ml incubated for 24 hrs by immunoblot; type: functional
# In short: (§8)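 A549 and A549RT-eto cells treated with 20 µg/ml for 24 h; lysates resolved on 8% SDS-PAGE; immunoblot for HDAC4, P-gp and PARP cleavage.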
# Homo sapiens [20] = species: Homo sapiens; experiment: Induction of autophagy in multidrug resistant human A549RT-eto cells assessed as increase in beclin-1 protein level at 20 ug/ml incubated for 24 hrs in presence of HDAC4 siRNA by immunoblot; type: functional; in short: as §6
# [21] = Induction of cell death in multidrug resistant human A549RT-eto cells assessed as cell survival at 20 ug/ml incubated for 24 hrs in presence of pan-caspase inhibitor Z-VAD by MTT assay (reference value: 30%); type: functional; conditions: read-out: Survival; in short: as §2
# Homo sapiens [22] = species: Homo sapiens; experiment: Reduction in P-gp protein expression in multidrug resistant human A549RT-eto cells at 20 ug/ml incubated for 24 hrs by immunoblot; type: functional; in short: as §8
# Homo sapiens [23] = species: Homo sapiens; experiment: Induction of apoptosis in multidrug resistant human A549RT-eto cells assessed as increase in PARP cleavage at 20 ug/ml incubated for 24 hrs in presence of pan-caspase inhibitor Z-VAD by Western blot method; type: functional; in short: as §3
# Homo sapiens [24] = species: Homo sapiens; experiment: Induction of autophagy in multidrug resistant human A549RT-eto cells assessed as increase in beclin-1 protein level at 20 ug/ml incubated for 24 hrs by immunoblot; type: functional
# Homo sapiens [25] = species: Homo sapiens; experiment: Induction of cell death in multidrug resistant human A549RT-eto cells incubated for 72 hrs by light microscopy; type: functional
# In short: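 A549RT-eto cells given 0, 1.56, 3.13, 6.25, 12.5 or 25 µg/ml for 72 h; morphology and viability judged under light microscope.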
# [26] = Induction of cell death in multidrug resistant human A549RT-eto cells at 20 ug/ml incubated for 24 hrs by MTT assay; type: functional
# Homo sapiens [27] = species: Homo sapiens; experiment: Induction of autophagy in multidrug resistant human A549RT-eto cells assessed as reduction in mTOR phosphorylation at 7.5 to 20 ug/ml incubated for 12 hrs by immunoblot
# Homo sapiens [28] = species: Homo sapiens; experiment: Cytotoxicity in multidrug resistant human A549RT-eto cells assessed as reduction in cell survival at 20 ug/ml incubated for 24 hrs by MTT assay; type: functional, cell-based; in short: as §7
# Homo sapiens [29] = species: Homo sapiens; experiment: Induction of autophagy in multidrug resistant human A549RT-eto cells assessed as increase in LC3-I to LC3-II conversion at 20 ug/ml incubated for 24 hrs by immunoblot; type: functional
# [30] = Induction of cell death in multidrug resistant human A549RT-eto cells assessed as cell survival at 20 ug/ml incubated for 24 hrs in absence of pan-caspase inhibitor Z-VAD by light microscopy; type: functional; conditions: read-out: Survival; in short: as §2
# Homo sapiens [31] = species: Homo sapiens; experiment: Induction of autophagy in multidrug resistant human A549RT-eto cells assessed as increase in beclin-1 protein level at 7.5 to 20 ug/ml incubated for 12 hrs by immunoblot
# Homo sapiens [32] = species: Homo sapiens; experiment: Induction of autophagy in multidrug resistant human A549RT-eto cells assessed as increase in GFP-LC3-II puncta at 7.5 to 20 ug/ml incubated for 24 hrs by fluorescence microscopy; type: functional
# [33] = Induction of cell death in multidrug resistant human A549RT-eto cells assessed as cell survival at 20 ug/ml incubated for 24 hrs in absence of pan-caspase inhibitor Z-VAD by MTT assay; type: functional; conditions: read-out: Survival; in short: as §2
# Homo sapiens [34] = species: Homo sapiens; experiment: Induction of cell death in multidrug resistant human A549RT-eto cells at 20 ug/ml incubated for 24 hrs in presence of beclin-1 siRNA by MTT assay; type: functional; in short: as §5
smiles,measurement,setting,value
CC(C)=CCc1c2c(c3oc4c(O)c(O)ccc4c(=O)c3c1O)C(C)(C)C(C)O2 (stereo not given),IC50,A549,2.56 µg/mL
same,viability at 20 µg/mL,[1],85%
same,Activity,Homo sapiens [2],Active
same,Activity,Homo sapiens [3],Active
same,Activity,Homo sapiens [4],Active
same,Activity,Homo sapiens [5],inactive
same,Activity,[6],80%
same,IC50,[7],4.65 µg/mL
same,Activity,Homo sapiens [8],Dose-dependent effect
same,Activity,Homo sapiens [9],Active
same,Activity,Homo sapiens [10],Active
same,Activity,Homo sapiens [11],Active
same,Activity,Homo sapiens [12],Active
same,Activity,Homo sapiens [13],inactive
same,Activity,Homo sapiens [14],Active
same,Activity,Homo sapiens [15],Active
same,Activity,Homo sapiens [16],inactive
same,Activity,Homo sapiens [17],inactive
same,Activity,Homo sapiens [18],Active
same,Activity,Homo sapiens [19],Active
same,Activity,Homo sapiens [20],Active
same,viability at 20 µg/mL,[21],85%
same,Activity,Homo sapiens [22],Active
same,Activity,Homo sapiens [23],inactive
same,Activity,Homo sapiens [24],Active
same,Activity,Homo sapiens [25],Dose-dependent effect
same,Activity,[26],60%
same,Activity,Homo sapiens [27],Active
same,Activity,Homo sapiens [28],Active
same,Activity,Homo sapiens [29],Active
same,viability at 20 µg/mL,[30],30%
same,Activity,Homo sapiens [31],Active
same,Activity,Homo sapiens [32],Active
same,viability at 20 µg/mL,[33],30%
same,Activity,Homo sapiens [34],inactive
